“And” between values parts separate entries of the source, which are not always exact repeats. Equal values may be shown once.
Tests used:
HEK-293T = assay: Multiplex assay against HEK293T; type: toxicity, cell-based; details: human
Summary of the method: (§1)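 Live cells carried four stains from seeding: Hoechst33342, BioTracker Green Microtubule Cytoskeleton Dye, MitoTracker Red and Annexin V Alexa Fluor 680. They were imaged on a CQ1 microscope at 37°C and 5% CO2 after compound addition. Using CellPathfinder machine-learning gating, cells were split into Hoechst high-intensity objects or normal cells, normal cells into healthy, pyknosed or fragmented nuclei, and pyknosed cells into mitotic or apoptotic; tubulin, mitochondrial-mass and membrane-permeability phenotypes are per cents of healthy-nucleus cells.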

U2OS = assay: Multiplex assay against U2OS; type: toxicity, cell-based; details: human; summary of the method: as §1
[1] = 24 h, 1 µM, compound concentration 1 uM
[2] = 24 h, 10 µM, compound concentration 10 uM
[3] = 48 h, 1 µM, compound concentration 1 uM
[4] = 48 h, 10 µM, compound concentration 10 uM
[5] = 12 h, 1 µM, compound concentration 1 uM
[6] = 12 h, 10 µM, compound concentration 10 uM

Compound: N#Cc1ccnc(Nc2cc(C3CCN(C4COC4)CC3)cc(N3CCC(F)(F)C3)n2)c1
- Population Pyknosed Nuclei (%) (HEK-293T; [1]): 55.8% and 85.04%
- Population Tubulin-Different-Phenotype (%) (HEK-293T; [1]): 49.57% and 23.53%
- Total Cell Count (HEK-293T; [1]): 278 and 128
- Population Apoptotic (%) (HEK-293T; [2]): 63.77% and 56.46%
- Population Fragmented Nuclei (%) (HEK-293T; [2]): 4.87% and 13.57%
- Population Healthy Nuclei (%) (HEK-293T; [2]): 17.6% and 19.91%
- Population Hoechst High Intensity Objects (%) (HEK-293T; [2]): 0.74% and 0%
- Population Membrane Permeable-Phenotype (%) (HEK-293T; [2]): 0% and 9.09%
- Population Mitotic Cells (%) (HEK-293T; [2]): 36.23% and 43.54%
- Population Normal (%) (HEK-293T; [2]): 99.26% and 100%
- Population Pyknosed Nuclei (%) (HEK-293T; [2]): 77.53% and 66.52%
- Total Cell Count (HEK-293T; [2]): 269 and 221
- Population Fragmented Nuclei (%) (HEK-293T; [3]): 4.08% and 0.7%
- Population Healthy Nuclei (%) (HEK-293T; [3]): 73.7% and 38.46%
- Population Hoechst High Intensity Objects (%) (HEK-293T; [3]): 0.23% and 0.69%
- Population Membrane Permeable-Phenotype (%) (HEK-293T; [3]): 4.31% and 3.64%
- Population Mitochondria Different-Phenotype (%) (HEK-293T; [3]): 60.62% and 56.36%
- Population Mitotic Cells (%) (HEK-293T; [3]): 69.39% and 90.8%
- Population Normal (%) (HEK-293T; [3]): 99.77% and 99.31%
- Population Pyknosed Nuclei (%) (HEK-293T; [3]): 22.22% and 60.84%
- Population Apoptotic (%) (HEK-293T; [4]): 88.68% and 82.35%
- Population Fragmented Nuclei (%) (HEK-293T; [4]): 5.62% and 11.71%
- Population Healthy Nuclei (%) (HEK-293T; [4]): 14.98% and 13.66%
- Population Hoechst High Intensity Objects (%) (HEK-293T; [4]): 0.37% and 0.49%
- Population Membrane Permeable-Phenotype (%) (HEK-293T; [4]): 5% and 3.57%
- Population Mitotic Cells (%) (HEK-293T; [4]): 11.32% and 17.65%
- Population Normal (%) (HEK-293T; [4]): 99.63% and 99.51%
- Population Pyknosed Nuclei (%) (HEK-293T; [4]): 79.4% and 74.63%
- Total Cell Count (HEK-293T; [4]): 268 and 206
- Population Apoptotic (%) (U2OS; [5]): 40.82% and 36.11%
- Population Fragmented Nuclei (%) (U2OS; [5]): 3.13% and 0.79%
- Population Healthy Nuclei (%) (U2OS; [5]): 84.07% and 70.87%
- Population Hoechst High Intensity Objects (%) (U2OS; [5]): 0%
- Population Membrane Permeable-Phenotype (%) (U2OS; [5]): 3.11% and 2.22%
- Population Mitochondria Different-Phenotype (%) (U2OS; [5]): 0.62% and 8.89%
- Population Mitotic Cells (%) (U2OS; [5]): 59.18% and 63.89%
- Population Normal (%) (U2OS; [5]): 100%
- Population Pyknosed Nuclei (%) (U2OS; [5]): 12.79% and 28.35%
- Population Tubulin-Different-Phenotype (%) (U2OS; [5]): 4.35% and 2.22%
- Population Apoptotic (%) (U2OS; [6]): 46.67% and 38.95%
- Population Fragmented Nuclei (%) (U2OS; [6]): 9.07% and 13.15%
- Population Healthy Nuclei (%) (U2OS; [6]): 64.38% and 42.25%
- Population Hoechst High Intensity Objects (%) (U2OS; [6]): 0%
- Population Membrane Permeable-Phenotype (%) (U2OS; [6]): 7.56% and 17.78%
- Population Mitotic Cells (%) (U2OS; [6]): 53.33% and 61.05%
- Population Normal (%) (U2OS; [6]): 100%
- Population Pyknosed Nuclei (%) (U2OS; [6]): 26.55% and 44.6%
- Population Tubulin-Different-Phenotype (%) (U2OS; [6]): 73.88% and 62.22%
- Total Cell Count (U2OS; [6]): 452 and 213
- Population Apoptotic (%) (U2OS; [1]): 47.06% and 53.12%
- Population Fragmented Nuclei (%) (U2OS; [1]): 3.81% and 2.05%
- Population Healthy Nuclei (%) (U2OS; [1]): 82.57% and 76.03%
- Population Hoechst High Intensity Objects (%) (U2OS; [1]): 0%
- Population Membrane Permeable-Phenotype (%) (U2OS; [1]): 2.18% and 6.31%
- Population Mitochondria Different-Phenotype (%) (U2OS; [1]): 0.49% and 8.11%
- Population Mitotic Cells (%) (U2OS; [1]): 52.94% and 46.88%
- Population Normal (%) (U2OS; [1]): 100%
- Population Pyknosed Nuclei (%) (U2OS; [1]): 13.63% and 21.92%
- Population Tubulin-Different-Phenotype (%) (U2OS; [1]): 2.67% and 3.6%
- Population Apoptotic (%) (U2OS; [2]): 51.37% and 67.97%
- Population Fragmented Nuclei (%) (U2OS; [2]): 11.21% and 9%
- Population Healthy Nuclei (%) (U2OS; [2]): 50.11% and 30.33%
- Population Hoechst High Intensity Objects (%) (U2OS; [2]): 0% and 0.47%
- Population Membrane Permeable-Phenotype (%) (U2OS; [2]): 6.75% and 10.94%
- Population Mitochondria Different-Phenotype (%) (U2OS; [2]): 21.94% and 51.56%
- Population Mitotic Cells (%) (U2OS; [2]): 48.63% and 32.03%
- Population Normal (%) (U2OS; [2]): 100% and 99.53%
- Population Pyknosed Nuclei (%) (U2OS; [2]): 38.69% and 60.66%
- Population Tubulin-Different-Phenotype (%) (U2OS; [2]): 58.65% and 40.62%
- Total Cell Count (U2OS; [2]): 473 and 212
- Population Apoptotic (%) (U2OS; [3]): 55.7% and 66.67%
- Population Fragmented Nuclei (%) (U2OS; [3]): 3.56% and 4.98%
- Population Healthy Nuclei (%) (U2OS; [3]): 85.19% and 78.61%
- Population Hoechst High Intensity Objects (%) (U2OS; [3]): 0.14% and 0%
- Population Membrane Permeable-Phenotype (%) (U2OS; [3]): 1.84% and 5.06%
- Population Mitochondria Different-Phenotype (%) (U2OS; [3]): 0.67% and 6.33%
- Population Mitotic Cells (%) (U2OS; [3]): 44.3% and 33.33%
- Population Normal (%) (U2OS; [3]): 99.86% and 100%
- Population Pyknosed Nuclei (%) (U2OS; [3]): 11.25% and 16.42%
- Population Tubulin-Different-Phenotype (%) (U2OS; [3]): 3.01% and 2.53%
- Population Apoptotic (%) (U2OS; [4]): 68.72% and 75.36%
- Population Fragmented Nuclei (%) (U2OS; [4]): 9.35% and 11.35%
- Population Healthy Nuclei (%) (U2OS; [4]): 37.83% and 28.38%
- Population Hoechst High Intensity Objects (%) (U2OS; [4]): 0.22% and 0%
- Population Mitochondria Different-Phenotype (%) (U2OS; [4]): 37.93% and 24.62%
- Population Mitotic Cells (%) (U2OS; [4]): 31.28% and 24.64%
- Population Normal (%) (U2OS; [4]): 99.78% and 100%
- Population Pyknosed Nuclei (%) (U2OS; [4]): 52.83% and 60.26%
- Population Tubulin-Different-Phenotype (%) (U2OS; [4]): 56.9% and 30.77%
- Total Cell Count (U2OS; [4]): 461 and 229

— ChEMBL document CHEMBL5724801, “EUbOPEN Chemogenomics Library - Multiplex” (2024)
